In ChEMBL document CHEMBL1128718, “2-Substituted penems with amino acid-related side chains: synthesis and antibacterial activity of a new series of beta-lactam antibiotics” (1995):
In brackets after ≈: the same amount, converted by molar mass.

Assays:
Format in all cases: functional
Aeromonas = assay: In Vitro Anti Bacterial Activity (MIC90) against 90% of tested clinical Isolates of Aeromonas species(21)
Procedure, shortened: (§1)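 Over 500 clinical isolates tested in total; the line gives the isolate count. MIC90 for aerobes by dilution in Mueller Hinton 2 medium, inoculum 10⁴ cells/mL, incubated 24 h at 37 °C.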

[1] = system: Acinetobacter calcoaceticus subsp. anitratus; assay: In Vitro Anti Bacterial Activity (MIC90) against 90% of tested clinical Isolates of Acinetobacter anitratus(20); procedure, shortened: as §1
Moraxella catarrhalis = assay: In Vitro Anti Bacterial Activity (MIC90) against 90% of tested clinical Isolates of Branhamella catarrhalis(27)
Bacteroides fragilis = assay: In Vitro Anti Bacterial Activity (MIC90) against 90% of tested clinical Isolates of Bacteroides fragilis(15)
Procedure, shortened: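 Anaerobic clinical isolates. MIC90 by dilution in Wilkins-Chalgren agar, inoculum 10⁵ cells/mL, incubated 24–48 h at 37 °C.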

Clostridium perfringens = assay: In Vitro Anti Bacterial Activity (MIC90) against 90% of tested clinical Isolates of Clostridium perfringens(27)
Procedure, shortened: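 MIC90 over clinical isolates of this anaerobic species, taken from the MIC distribution. Anaerobes were tested on Wilkins-Chalgren agar with an inoculum of 10⁵ cells/mL and incubated 24–48 h at 37 °C.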

Citrobacter freundii = assay: In Vitro Anti Bacterial Activity (MIC90) against 90% of tested clinical Isolates of Citrobacter freundii(20); procedure, shortened: as §1
Enterococcus faecalis [2] = assay: In Vitro Anti Bacterial Activity (MIC90) against 90% of tested clinical Isolates of Enterococcus faecalis(47); procedure, shortened: as §1
Enterococcus faecium = assay: In Vitro Anti Bacterial Activity (MIC90) against 90% of tested clinical Isolates of Enterococcus faecium(47); procedure, shortened: as §1
Enterococcus faecalis [3] = assay: In Vitro antibacterial activity against (Ef) Enterococcus faecalis ATCC 29212
Procedure, shortened: (§2)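 Panel of standard ATCC strains plus modified strains: methicillin-resistant, hyperpermeable, β-lactamase-producing (TEM1, TEM2, SHV) and β-lactamase-lacking. MIC determined in Mueller Hinton 2 medium, inoculum 10⁴ cells/mL, incubated 24 h at 37 °C.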

Escherichia coli [4] = assay: In Vitro Anti Bacterial Activity (MIC90) against 90% of tested clinical Isolates of Escherichia coli; procedure, shortened: as §1
Klebsiella aerogenes = assay: In Vitro Anti Bacterial Activity (MIC90) against 90% of tested clinical Isolates of Enterobacter aerogenes(19); procedure, shortened: as §1
Escherichia coli [5] = assay: In Vitro antibacterial activity against (Ec L) Escherichia coli […] strain; procedure, shortened: as §2
Escherichia coli [6] = assay: In Vitro antibacterial activity against (Ec SHV) Escherichia coli […] strain; procedure, shortened: as §2
Escherichia coli [7] = assay: In Vitro antibacterial activity against (Ec TEM1) Escherichia coli […] strain; procedure, shortened: as §2
Escherichia coli [8] = assay: In Vitro antibacterial activity against (Ec TEM2) Escherichia coli […] strain; procedure, shortened: as §2
Escherichia coli [9] = assay: In Vitro antibacterial activity against (Ec) Escherichia coli ATCC 25922; procedure, shortened: as §2
Haemophilus influenzae = assay: In Vitro Anti Bacterial Activity (MIC90) against 90% of tested clinical Isolates of Haemophilus Influenzae(21)
Procedure, shortened: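 Clinical isolates. MIC90 in Haemophilus Test Medium Base plus Haemophilus Test Medium Supplement, inoculum 10⁴ cells/mL, incubated 24–48 h at 37 °C.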

Klebsiella pneumoniae = assay: In Vitro Anti Bacterial Activity (MIC90) against 90% of tested clinical Isolates of Klebsiella pneumoniae(20); procedure, shortened: as §1
Listeria monocytogenes = assay: In Vitro Anti Bacterial Activity (MIC90) against 90% of tested clinical Isolates of Listeria monocytogenes (20); procedure, shortened: as §1
Pseudomonas aeruginosa [10] = assay: In Vitro antibacterial activity against (Pa G242) hyperpermeable Pseudomonas aeruginosa strain; procedure, shortened: as §2
Pseudomonas aeruginosa [11] = assay: In Vitro antibacterial activity against (Pa) Pseudomonas aeruginosa ATCC 27853; procedure, shortened: as §2
Pseudomonas aeruginosa [12] = assay: In Vitro antibacterial activity against (Pa) hyperpermeable Pseudomonas aeruginosa […] strain; procedure, shortened: as §2
Pseudomonas aeruginosa [13] = assay: In Vitro Anti Bacterial Activity (MIC90) against 90% of tested clinical Isolates of Pseudomonas aeruginosa(11); procedure, shortened: as §1
[14] = system: Staphylococcus epidermidis; assay: In Vitro Anti Bacterial Activity (MIC90) against 90% of tested clinical Isolates of Staphylococcus epidermidis (13); procedure, shortened: as §1
Streptococcus agalactiae = assay: In Vitro Anti Bacterial Activity (MIC90) against 90% of tested clinical Isolates of Streptococcus agalactiaeB(21)
Staphylococcus aureus [15] = assay: In Vitro Anti Bacterial Activity (MIC90) against 90% of tested clinical Isolates of Staphylococcus aureus MS (6); procedure, shortened: as §1
Staphylococcus aureus [16] = assay: In Vitro Anti Bacterial Activity (MIC90) against 90% of tested clinical Isolates of Staphylococcus aureus MV (20)
Staphylococcus aureus [17] = assay: In vitro antibacterial activity against Sa MR(I) heterogeneous methicillin resistant Staphylococcus aureus
Procedure, shortened: (§3)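 MIC was determined in Mueller Hinton 2 medium with an inoculum of 10⁴ cells/mL and incubation for 24 h at 37 °C. Strains: Sa(I) is S. aureus ATCC 29213; Sa MR(I) is a heterogeneous methicillin-resistant S. aureus; Sa MR(II) is a homogeneous methicillin-resistant S. aureus.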

Staphylococcus aureus [18] = assay: In vitro antibacterial activity against Sa MR(II) homogeneous methicillin resistant Staphylococcus aureus; procedure, shortened: as §3
Staphylococcus aureus [19] = assay: In vitro antibacterial activity against Sa(I) Staphylococcus aureus ATCC 29213; procedure, shortened: as §3
Staphylococcus aureus [20] = assay: In vitro antibacterial activity against Sa(II) Staphylococcus aureus ATCC 25923; procedure, shortened: as §2
Streptococcus pyogenes = assay: In Vitro Anti Bacterial Activity (MIC90) against 90% of tested clinical Isolates of Streptococcus pyogenes(31)
Streptococcus pneumoniae = assay: In Vitro Anti Bacterial Activity (MIC90) against 90% of tested clinical Isolates of Streptococcus pneumoniae (23)
Yersinia sp. = assay: In Vitro Anti Bacterial Activity (MIC90) against 90% of tested clinical Isolates of Yersinia species(20); conditions: Yersinia sp. (in: enterobacteria)
[21] = system: Stenotrophomonas maltophilia; assay: In Vitro Anti Bacterial Activity (MIC90) against 90% of tested clinical Isolates of Xanthomonas maltophilia(9); procedure, shortened: as §1
Escherichia coli [22] = assay: In Vitro antibacterial activity against (Ec DC2) hyperpermeable Escherichia coli strain; procedure, shortened: as §2
Morganella morganii = assay: In Vitro Anti Bacterial Activity (MIC90) against 90% of tested clinical Isolates of Morganella morganii(10); procedure, shortened: as §1
Proteus vulgaris = assay: In Vitro Anti Bacterial Activity (MIC90) against 90% of tested clinical Isolates of Proteus vulgaris(10); procedure, shortened: as §1
Providencia stuartii = assay: In Vitro Anti Bacterial Activity (MIC90) against 90% of tested clinical Isolates of Providencia stuartii(10); procedure, shortened: as §1
Providencia rettgeri = assay: In Vitro Anti Bacterial Activity (MIC90) against 90% of tested clinical Isolates of Providencia rettgeri(10); procedure, shortened: as §1
Proteus mirabilis = assay: In Vitro Anti Bacterial Activity (MIC90) against 90% of tested clinical Isolates of Proteus mirabilis(16); procedure, shortened: as §1

SMILES: C[C@@H](O)[C@H]1C(=O)N2C(C(=O)O)=C(CN3CCC[C@@H]3C(N)=O)S[C@H]12
- MIC90 (Aeromonas): 0.25 µg/mL (≈ 0.732 µM)
- MIC90 [1]: 32 µg/mL (≈ 93.7 µM)
- MIC90 (Moraxella catarrhalis): 2 µg/mL (≈ 5.86 µM)
- MIC90 (Bacteroides fragilis): 16 µg/mL (≈ 46.9 µM)
- MIC90 (Clostridium perfringens): 1 µg/mL (≈ 2.93 µM)
- MIC90 (Citrobacter freundii): 1 µg/mL (≈ 2.93 µM)
- MIC90 (Enterococcus faecalis [2]): 32 µg/mL (≈ 93.7 µM)
- MIC90 (Enterococcus faecium): > 64 µg/mL
- MIC (Enterococcus faecalis [3]): 16 µg/mL (≈ 46.9 µM)
- MIC90 (Escherichia coli [4]): 1 µg/mL (≈ 2.93 µM)
- MIC90 (Klebsiella aerogenes): 16 µg/mL (≈ 46.9 µM)
- MIC (Escherichia coli [5]): 1 µg/mL (≈ 2.93 µM)
- MIC (Escherichia coli [6]): 1 µg/mL (≈ 2.93 µM)
- MIC (Escherichia coli [7]): 1 µg/mL (≈ 2.93 µM)
- MIC (Escherichia coli [8]): 1 µg/mL (≈ 2.93 µM)
- MIC (Escherichia coli [9]): 1 µg/mL (≈ 2.93 µM)
- MIC90 (Haemophilus influenzae): 2 µg/mL (≈ 5.86 µM)
- MIC90 (Klebsiella pneumoniae): 1 µg/mL (≈ 2.93 µM)
- MIC90 (Listeria monocytogenes): 2 µg/mL (≈ 5.86 µM)
- MIC (Pseudomonas aeruginosa [10]): 1 µg/mL (≈ 2.93 µM)
- MIC (Pseudomonas aeruginosa [11]): 32 µg/mL (≈ 93.7 µM)
- MIC (Pseudomonas aeruginosa [12]): 0.25 µg/mL (≈ 0.732 µM)
- MIC90 (Pseudomonas aeruginosa [13]): > 64 µg/mL
- MIC90 [14]: 0.12 µg/mL (≈ 0.352 µM)
- MIC90 (Streptococcus agalactiae): 0.12 µg/mL (≈ 0.352 µM)
- MIC90 (Staphylococcus aureus [15]): 0.06 µg/mL (≈ 0.176 µM)
- MIC90 (Staphylococcus aureus [16]): 8 µg/mL (≈ 23.4 µM)
- MIC (Staphylococcus aureus [17]): 0.12 µg/mL (≈ 0.352 µM)
- MIC (Staphylococcus aureus [18]): 4 µg/mL (≈ 11.7 µM)
- MIC (Staphylococcus aureus [19]): 0.06 µg/mL (≈ 0.176 µM)
- MIC (Staphylococcus aureus [20]): 0.015 µg/mL (≈ 0.0439 µM)
- MIC90 (Streptococcus pyogenes): 0.5 µg/mL (≈ 1.46 µM)
- MIC90 (Streptococcus pneumoniae): 0.5 µg/mL (≈ 1.46 µM)
- MIC90 (Yersinia sp.): 1 µg/mL (≈ 2.93 µM)
- MIC90 [21]: > 64 µg/mL
- MIC (Escherichia coli [22]): 0.5 µg/mL (≈ 1.46 µM)

SMILES: C[C@@H](O)[C@H]1C(=O)N2C(C(=O)O)=C(CN3C[C@H](O)C[C@H]3C(N)=O)S[C@H]12
- MIC90 (Aeromonas): 2 µg/mL (≈ 5.6 µM)
- MIC90 [1]: 16 µg/mL (≈ 44.8 µM)
- MIC90 (Moraxella catarrhalis): 1 µg/mL (≈ 2.8 µM)
- MIC90 (Bacteroides fragilis): 32 µg/mL (≈ 89.5 µM)
- MIC90 (Clostridium perfringens): 0.25 µg/mL (≈ 0.7 µM)
- MIC90 (Citrobacter freundii): 1 µg/mL (≈ 2.8 µM)
- MIC90 (Enterococcus faecalis [2]): 8 µg/mL (≈ 22.4 µM)
- MIC90 (Enterococcus faecium): > 64 µg/mL
- MIC (Enterococcus faecalis [3]): 2 µg/mL (≈ 5.6 µM)
- MIC90 (Escherichia coli [4]): 0.015 µg/mL (≈ 0.042 µM)
- MIC90 (Klebsiella aerogenes): 16 µg/mL (≈ 44.8 µM)
- MIC (Escherichia coli [5]): 0.03 µg/mL (≈ 0.0839 µM)
- MIC (Escherichia coli [6]): 0.25 µg/mL (≈ 0.7 µM)
- MIC (Escherichia coli [7]): 0.12 µg/mL (≈ 0.336 µM)
- MIC (Escherichia coli [8]): 0.25 µg/mL (≈ 0.7 µM)
- MIC (Escherichia coli [9]): 0.03 µg/mL (≈ 0.0839 µM)
- MIC90 (Haemophilus influenzae): 4 µg/mL (≈ 11.2 µM)
- MIC90 (Klebsiella pneumoniae): 0.5 µg/mL (≈ 1.4 µM)
- MIC90 (Listeria monocytogenes): 0.12 µg/mL (≈ 0.336 µM)
- MIC90 (Morganella morganii): 8 µg/mL (≈ 22.4 µM)
- MIC (Pseudomonas aeruginosa [10]): 0.06 µg/mL (≈ 0.168 µM)
- MIC (Pseudomonas aeruginosa [11]): > 64 µg/mL
- MIC (Pseudomonas aeruginosa [12]): 0.2 µg/mL (≈ 0.56 µM)
- MIC90 (Proteus vulgaris): 4 µg/mL (≈ 11.2 µM)
- MIC90 (Providencia stuartii): 4 µg/mL (≈ 11.2 µM)
- MIC90 (Providencia rettgeri): 4 µg/mL (≈ 11.2 µM)
- MIC90 (Proteus mirabilis): 4 µg/mL (≈ 11.2 µM)
- MIC90 (Pseudomonas aeruginosa [13]): > 64 µg/mL
- MIC90 [14]: 1 µg/mL (≈ 2.8 µM)
- MIC90 (Streptococcus agalactiae): 0.06 µg/mL (≈ 0.168 µM)
- MIC90 (Staphylococcus aureus [15]): 0.12 µg/mL (≈ 0.336 µM)
- MIC90 (Staphylococcus aureus [16]): > 32 µg/mL
- MIC (Staphylococcus aureus [17]): 0.25 µg/mL (≈ 0.7 µM)
- MIC (Staphylococcus aureus [18]): 8 µg/mL (≈ 22.4 µM)
- MIC (Staphylococcus aureus [19]): 0.12 µg/mL (≈ 0.336 µM)
- MIC (Staphylococcus aureus [20]): 0.12 µg/mL (≈ 0.336 µM)
- MIC90 (Streptococcus pyogenes): 0.03 µg/mL (≈ 0.0839 µM)
- MIC90 (Streptococcus pneumoniae): 0.03 µg/mL (≈ 0.0839 µM)
- MIC90 (Yersinia sp.): 0.15 µg/mL (≈ 0.42 µM)
- MIC90 [21]: > 64 µg/mL
- MIC (Escherichia coli [22]): 0.12 µg/mL (≈ 0.336 µM)
